The source of these data is ChEMBL document CHEMBL1126216, “Amide, urea, and carbamate analogues of the muscarinic agent [4-[[N-(3-chlorophenyl)carbamoyl]oxy]-2-butynyl]trimethylammonium chloride” (1992).

Test [1] relates to Rattus norvegicus. Description: In vivo intravenous dose required to produce a half maximal pressor response in the pithed rat. In kind it is functional. In a few lines: (§1)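 Male Sprague-Dawley rats (250-300 g), anesthetized with sodium amytal (125 mg/kg ip), intubated, pithed; body temperature held at 37 °C; 30 min stabilization. Ganglionic nicotinic block with pentolinium tartrate (18.5 μmol/kg iv) 20 min before agonist. Drugs in 0.9% saline, iv, 0.1 mL/100 g. Mean arterial pressure recorded; two or three compounds per rat; five to eight rats per compound.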

Test [2] deals with Rattus norvegicus. Put plainly: In vivo intrinsic pressor activity for its ability to maximally elevate arterial pressure in pithed rat. In kind it is functional, Artery. In short, it runs like this: as §1
Test [3] concerns Muscarinic acetylcholine receptor M1 (Oryctolagus cuniculus).

For `C[N+](C)(C)CC#CCOC(=O)Nc1cccc(Cl)c1`, the 50% effect level with Rattus norvegicus [1] (ED50) was put at a dose of 0.45 µmol/kg. In the test on Rattus norvegicus [2], the IPA turned out to be 1.
In the test with Rattus norvegicus [1], `CC(C#CC[N+](C)(C)C)N(C)C(=O)Cc1cccc(Cl)c1` (configuration not stated) gave an ED50 of 1.48 µmol/kg. In addition, the IPA in the test on Rattus norvegicus [2] is 1. The molecule also returned a KA in test [3] of 416 µM.
Taken in the same sequence, the figures for `CN(CC#CC[N+](C)(C)C)C(=O)Nc1cccc(Cl)c1` were 0.55 µmol/kg, 1 and 24.8 µM.
For the molecule `CC(C#CC[N+](C)(C)C)OC(=O)Nc1ccc(Cl)cc1` (racemic), it took a dose of 0.029 µmol/kg to reach the 50% effect level in the test on Rattus norvegicus [1] (ED50). The IPA with Rattus norvegicus [2] came out at 0.75. Further, the KA in test [3] was 0.48 µM.
The molecule `CC(C#CC[N+](C)(C)C)N(C)C(=O)Nc1cccc(Cl)c1` (configuration not stated) registered a median effective dose (ED50) with Rattus norvegicus [1] of 0.69 µmol/kg. For the same molecule, the IPA with Rattus norvegicus [2] was found to be 1. This molecule registered a KA in test [3] of 83.3 µM.
Take `CN(CC#CC[N+](C)(C)C)C(=O)Cc1cccc(Cl)c1`: the median effective dose (ED50) in the test with Rattus norvegicus [1] is 0.92 µmol/kg. The molecule also returned an IPA in the test on Rattus norvegicus [2] of 1. The same molecule came in with a KA in test [3] of 20.2 µM.
The molecule `C[C@@H](C#CC[N+](C)(C)C)OC(=O)Nc1ccc(Cl)cc1` came in with an ED50 in the test with Rattus norvegicus [1] of 0.008 µmol/kg. For the same molecule, the IPA in the test with Rattus norvegicus [2] turned out to be 0.66. The molecule further came in with a KA in test [3] of 0.18 µM.
On the same counts, the results for `C[C@@H](C#CC[N+](C)(C)C)OC(=O)Nc1cccc(Cl)c1` are 0.12 µmol/kg, 0.7 and 2.12 µM.
On to `C[C@H](C#CC[N+](C)(C)C)OC(=O)Nc1ccc(Cl)cc1`, for which, in the test with Rattus norvegicus [1], it took a dose of 0.039 µmol/kg to reach the 50% effect level (ED50). In the test on Rattus norvegicus [2], the IPA was 0.8. The same molecule showed a KA in test [3] of 0.49 µM.
Taken in the same sequence, the figures for `C[C@H](C#CC[N+](C)(C)C)OC(=O)Nc1cccc(Cl)c1` were 0.18 µmol/kg, 1 and 0.78 µM.
In the test with Rattus norvegicus [1], `CC(C#CC[N+](C)(C)C)OC(=O)Nc1cccc(Cl)c1` (racemic) gave an ED50 of 0.09 µmol/kg. Besides, the IPA with Rattus norvegicus [2] was 0.76. This molecule yielded a KA in test [3] of 1.46 µM.

A word on the ED50: it is the midpoint of the dose-response relation.
